From ChEMBL document CHEMBL3621102, “Structure-activity study of quinazoline derivatives leading to the discovery of potent EGFR-T790M inhibitors” (Eur J Med Chem, 2015)
Activity calls are given as the source filed them. The calls are words filed in the database; no cut-off is given here.

Columns and labels:
[1] = biological target: Epidermal growth factor receptor (Homo sapiens, UniProt P00533); assay: Inhibition of EGFR (unknown origin) by ELISA method
NCI-H1975 [2] = assay: Antiproliferative activity against human NCI-H1975 cells assessed as growth inhibition; assay type: functional
Summary of the method: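 NCI-H1975 cells were grown in RPMI with 1 mM sodium pyruvate, 10% FBS and 1% penicillin-streptomycin, under humidified 5% CO₂ at 37 °C. Growth inhibition was read as GI₅₀.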

[3] = AUC (0 to 24 hrs) in Sprague-Dawley rat at 1 mg/kg, iv by LC/MS/MS method; assay type: ADME, organism-based; set-up: time < 24 hr, dose 1 mg/kg, route intravenous; conditions: in vivo
Summary of the method: (§1)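 Male Sprague-Dawley rats (n = 3) dosed once at 1 mg/kg iv via tail vein, or once at 5 mg/kg by oral gavage, using the same formulation. Serial blood samples were taken over 24 h. Plasma levels were measured by LC/MS/MS (C18 column, 10 mM ammonium formate-0.1% formic acid water/methanol 10/90, ESI positive). Parameters were derived by noncompartmental analysis.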

[4] = AUC (0 to infinity) in Sprague-Dawley rat at 1 mg/kg, iv by LC/MS/MS method; assay type: ADME, organism-based; set-up: dose 1 mg/kg, time infinity, route intravenous; conditions: in vivo; summary of the method: as §1
[5] = Elimination half-life in Sprague-Dawley rat at 1 mg/kg, iv incubated for 24 hrs by LC/MS/MS method; assay type: ADME, organism-based; conditions: in vivo, read-out: beta t1/2 (converted); summary of the method: as §1
[6] = Mean residence time in Sprague-Dawley rat at 1 mg/kg, iv incubated for 24 hrs by LC/MS/MS method; assay type: ADME, organism-based; conditions: in vivo; summary of the method: as §1
[7] = Bioavailability in Sprague-Dawley rat at 1 mg/kg, iv incubated for 24 hrs by LC/MS/MS method; assay type: ADME, organism-based; conditions: in vivo; summary of the method: as §1
[8] = Apparent volume of distribution in Sprague-Dawley rat at 1 mg/kg, iv incubated for 24 hrs by LC/MS/MS method; assay type: ADME, organism-based; conditions: in vivo, read-out: Vd(app); summary of the method: as §1
[9] = Clearance in Sprague-Dawley rat at 1 mg/kg, iv incubated for 24 hrs by LC/MS/MS method; assay type: ADME, organism-based; conditions: in vivo; summary of the method: as §1
NCI-H1975 [10] = assay: Antitumor activity against human NCI-H1975 cells xenografted in BALB/c mouse assessed as tumor growth inhibition at 50 mg/kg po, qd for 21 days; assay type: functional, organism-based
Summary of the method: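 Athymic mice received 2 × 10⁶ tumour cells subcutaneously in the right flank. At 100–300 mm³ they were randomised to control and treatment groups (n = 6); controls received vehicle alone. Tumour volume = length × width²/2 and RTV = Vt/V0.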

Chain of Epidermal growth factor receptor (P00533 whole entry): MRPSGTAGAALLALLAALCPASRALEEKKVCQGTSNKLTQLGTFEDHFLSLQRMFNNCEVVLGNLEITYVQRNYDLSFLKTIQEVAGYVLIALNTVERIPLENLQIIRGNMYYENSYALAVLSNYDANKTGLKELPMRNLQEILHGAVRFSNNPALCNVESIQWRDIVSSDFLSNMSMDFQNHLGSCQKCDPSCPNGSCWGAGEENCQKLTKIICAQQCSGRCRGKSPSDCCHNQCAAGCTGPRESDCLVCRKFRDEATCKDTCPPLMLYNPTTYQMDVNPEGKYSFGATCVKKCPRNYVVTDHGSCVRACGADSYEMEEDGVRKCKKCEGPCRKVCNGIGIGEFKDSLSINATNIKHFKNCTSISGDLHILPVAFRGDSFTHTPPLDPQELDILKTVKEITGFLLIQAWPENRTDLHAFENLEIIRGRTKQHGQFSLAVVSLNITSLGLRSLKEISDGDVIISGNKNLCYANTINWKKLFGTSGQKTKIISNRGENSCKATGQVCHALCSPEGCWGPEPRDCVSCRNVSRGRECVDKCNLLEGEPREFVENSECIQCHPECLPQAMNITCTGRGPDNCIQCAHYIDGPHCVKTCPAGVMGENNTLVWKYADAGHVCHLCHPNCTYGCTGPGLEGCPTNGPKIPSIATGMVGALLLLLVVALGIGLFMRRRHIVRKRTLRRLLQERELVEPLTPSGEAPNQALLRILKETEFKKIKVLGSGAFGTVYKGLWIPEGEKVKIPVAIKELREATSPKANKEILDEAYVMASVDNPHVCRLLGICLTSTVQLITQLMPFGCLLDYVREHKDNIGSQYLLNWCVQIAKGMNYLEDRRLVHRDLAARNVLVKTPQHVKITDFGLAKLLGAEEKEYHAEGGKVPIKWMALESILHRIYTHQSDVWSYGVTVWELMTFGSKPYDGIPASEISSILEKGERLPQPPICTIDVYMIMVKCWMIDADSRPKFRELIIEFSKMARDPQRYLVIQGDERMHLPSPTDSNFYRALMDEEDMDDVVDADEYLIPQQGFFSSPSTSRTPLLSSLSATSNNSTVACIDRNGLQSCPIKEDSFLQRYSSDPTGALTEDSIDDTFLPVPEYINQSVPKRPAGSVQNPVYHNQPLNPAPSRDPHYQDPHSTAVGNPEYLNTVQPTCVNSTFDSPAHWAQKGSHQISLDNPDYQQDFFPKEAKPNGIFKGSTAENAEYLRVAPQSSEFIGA

Row | Compound | IC50 [1] [µM] | GI50 (NCI-H1975 [2]) [µM] | other results
1 | COCCOc1cc2ncnc(Nc3ccc(OCc4cccc(F)c4)c(Cl)c3)c2cc1NC(=O)/C=C/CN(C)C | > 1 | – | –
2 | C=CC(=O)Nc1cc2c(Nc3ccc(Br)cc3F)ncnc2cc1O[C@H]1CCOC1 | 0.121 | – | –
3 | O=C(/C=C/CN(C1CC1)C1CC1)Nc1cc2c(Nc3ccc(F)c(Cl)c3)ncnc2cc1O[C@H]1CCOC1 | > 1 | – | –
4 | C=CC(=O)Nc1cc2c(Nc3ccc(Cl)c(C(F)(F)F)c3)ncnc2cc1O[C@H]1CCOC1 | 0.105 | – | –
5 | COCCOc1cc2ncnc(Nc3ccc(F)c(C#N)c3)c2cc1NC(=O)/C=C/CN(C)C | > 1 | – | –
6 | CN(C)C/C=C/C(=O)Nc1cc2c(Nc3ccc(F)c(Cl)c3)ncnc2cc1O[C@H]1CCOC1 [AFATINIB] | – | 0.107 | AUC(0-t) at 24 h [3]: 0.277 µg·h/mL; AUC(0-inf) [4]: 0.325 µg·h/mL; half-life [5]: 9.6 h; MRT [6]: 10.6 h; bioavailability [7]: 62.3%; Vd [8]: 10.8 L/kg; clearance [9]: 3.25 L/h/kg
7 | C=CC(=O)Nc1cc2c(Nc3ccc(OCc4cccc(F)c4)c(Cl)c3)ncnc2cc1OCCOC | 0.102 | – | –
8 | CN(C)C/C=C/C(=O)Nc1cc2c(Nc3ccc(OCc4cccc(F)c4)c(Cl)c3)ncnc2cc1O[C@H]1CCOC1 | 0.51 | – | –
9 | O=C1CCN(C/C=C/C(=O)Nc2cc3c(Nc4ccc(F)c(Cl)c4)ncnc3cc2O[C@H]2CCOC2)CC1 | 0.52 | – | –
10 | C#Cc1cccc(Nc2ncnc3cc(O[C@H]4CCOC4)c(NC(=O)C=C)cc23)c1 | 0.0322 | – | –
11 | O=C(/C=C/CNC1CC1)Nc1cc2c(Nc3ccc(F)c(Cl)c3)ncnc2cc1OCC(F)(F)F | – | 0.0203 | –
12 | COCCOc1cc2ncnc(Nc3ccc(OCc4cccc(F)c4)cc3)c2cc1NC(=O)/C=C/CN(C)C | 0.091 | – | –
13 | C=CC(=O)Nc1cc2c(Nc3ccc(OCc4cccc(F)c4)c(Cl)c3)ncnc2cc1O[C@H]1CCOC1 | 0.56 | – | –
14 | COc1cc2ncnc(Nc3ccc(F)c(Cl)c3)c2cc1NC(=O)/C=C/CN(C1CC1)C1CC1 | > 1 | – | –
15 | CN(C)C/C=C/C(=O)Nc1cc2c(Nc3ccc(F)c(C#N)c3)ncnc2cc1O[C@H]1CCOC1 | 0.147 | – | –
16 | COCCOc1cc2ncnc(Nc3ccc(NC(=O)/C=C/CN(C)C)c(C(F)(F)F)c3)c2cc1NC(=O)/C=C/CN(C)C | 0.102 | – | –
17 | CCOc1cc2ncnc(Nc3ccc(F)c(Cl)c3)c2cc1NC(=O)/C=C/CN(C1CC1)C1CC1 | > 1 | – | –
18 | COCCOc1cc2ncnc(Nc3ccc(Cl)c(C(F)(F)F)c3)c2cc1NC(=O)/C=C/CN(C)C | 0.574 | – | –
19 | CN(C)C/C=C/C(=O)Nc1cc2c(Nc3ccc(OCc4cccc(F)c4)cc3)ncnc2cc1O[C@H]1CCOC1 | 0.134 | – | –
20 | O=C(/C=C/CN1CC[S+]([O-])CC1)Nc1cc2c(Nc3ccc(F)c(Cl)c3)ncnc2cc1O[C@H]1CCOC1 | 0.109 | – | –
21 | COc1cc2ncnc(Nc3ccc(F)c(Cl)c3)c2cc1NC(=O)/C=C/CN1CC[S+]([O-])CC1 | > 1 | – | –
22 | COCCOc1cc2ncnc(Nc3ccc(F)c(Cl)c3)c2cc1NC(=O)/C=C/CN1CC[S+]([O-])CC1 | 0.357 | – | –
23 | COc1cc2ncnc(Nc3ccc(F)c(Cl)c3)c2cc1NC(=O)/C=C/CNC1CC(F)(F)C1 | 0.141 | 0.0987 | –
24 | C=CC(=O)Nc1cc2c(Nc3ccc(OCc4cccc(F)c4)cc3)ncnc2cc1O[C@H]1CCOC1 | 0.0722 | – | –
25 | C=CC(=O)Nc1cc2c(Nc3ccc(OCc4ccccn4)cc3)ncnc2cc1O[C@H]1CCOC1 | 0.1 | – | –
26 | C=CC(=O)Nc1cc2c(Nc3ccc(Cl)c(C(F)(F)F)c3)ncnc2cc1OCCOC | > 1 | – | –
27 | C=CC(=O)Nc1cc2c(Nc3ccc(F)c(C#N)c3)ncnc2cc1OCCOC | 0.196 | – | –
28 | C=CC(=O)Nc1cc2c(Nc3ccc(F)c(C#N)c3)ncnc2cc1O[C@H]1CCOC1 | 0.167 | – | –
29 | COc1cc2ncnc(Nc3ccc(F)c(Cl)c3)c2cc1NC(=O)/C=C/CN1CCCCC1 [DACOMITINIB ANHYDROUS] | – | 0.123 | –
30 | C=CC(=O)Nc1cc2c(Nc3ccc(NC(=O)C=C)c(C(F)(F)F)c3)ncnc2cc1OCCOC | 0.115 | – | –

The next lines start with results.

Row | IC50 [1] [µM] | GI50 (NCI-H1975 [2]) [µM] | Compound | other results
31 | 0.0089 | 0.0871 | COCCOc1cc2ncnc(Nc3ccc(F)c(Cl)c3)c2cc1NC(=O)/C=C/CN(C)C1CC1 | –
32 | 0.0053 | 0.168 | O=C(/C=C/CN1CCCCC1)Nc1cc2c(Nc3ccc(F)c(Cl)c3)ncnc2cc1O[C@H]1CCOC1 | –
33 | 0.009 | – | CN(C)C/C=C/C(=O)Nc1cc2c(Nc3ccc(OCc4ccccn4)cc3)ncnc2cc1O[C@H]1CCOC1 | –
34 | 0.0012 | – | C#Cc1cccc(Nc2ncnc3cc(O[C@H]4CCOC4)c(NC(=O)/C=C/CN(C)C)cc23)c1 | –
35 | 0.007 | 0.0224 | CC(C)NC/C=C/C(=O)Nc1cc2c(Nc3ccc(F)c(Cl)c3)ncnc2cc1O[C@H]1CCOC1 | TGI (NCI-H1975 [10]): inactive; AUC(0-t) at 24 h [3]: 0.166 µg·h/mL; AUC(0-inf) [4]: 0.197 µg·h/mL; half-life [5]: 9.9 h; MRT [6]: 8.8 h; bioavailability [7]: < 5%; Vd [8]: 6.5 L/kg; clearance [9]: 5.4 L/h/kg
36 | 0.0053 | 0.0401 | C#Cc1cccc(Nc2ncnc3cc(O[C@H]4CCOC4)c(NC(=O)/C=C/CN4CCCCC4)cc23)c1 | –
37 | 0.0021 | 0.0923 | COCCOc1cc2ncnc(Nc3ccc(F)c(Cl)c3)c2cc1NC(=O)/C=C/CN1CCCCC1 | –
38 | 0.0055 | 0.16 | CCOc1cc2ncnc(Nc3ccc(F)c(Cl)c3)c2cc1NC(=O)/C=C/CN(C)C1CC1 | –
39 | 0.0027 | 0.0489 | C#Cc1cccc(Nc2ncnc3cc(OC)c(NC(=O)/C=C/CN4CCCCC4)cc23)c1 | –
40 | 0.0081 | – | CN(C)C/C=C/C(=O)Nc1cc2c(Nc3ccc(OCc4ccccn4)c(Cl)c3)ncnc2cc1O[C@H]1CCOC1 | –
41 | 0.0054 | – | COCCOc1cc2ncnc(Nc3ccc(OCc4ccccn4)c(Cl)c3)c2cc1NC(=O)/C=C/CN(C)C | –
42 | 0.0058 | – | C=CC(=O)Nc1cc2c(Nc3ccc(F)c(Cl)c3)ncnc2cc1O[C@H]1CCOC1 | –
43 | 0.0061 | 0.0304 | C#Cc1cccc(Nc2ncnc3cc(OCC)c(NC(=O)/C=C/CN4CCCCC4)cc23)c1 | –
44 | 0.0096 | 0.0346 | O=C(/C=C/CNC1CC1)Nc1cc2c(Nc3ccc(F)c(Cl)c3)ncnc2cc1OC(F)F | –
45 | 0.003 | – | COCCOc1cc2ncnc(Nc3ccc(Br)cc3F)c2cc1NC(=O)/C=C/CN(C)C | –
46 | 0.0018 | – | C#Cc1cccc(Nc2ncnc3cc(OCCOC)c(NC(=O)C=C)cc23)c1 | –
47 | 0.01 | – | COCCOc1cc2ncnc(Nc3ccc(OCc4ccccn4)cc3)c2cc1NC(=O)/C=C/CN(C)C | –
48 | 0.0012 | – | COCCOc1cc2ncnc(Nc3ccc(F)c(Cl)c3)c2cc1NC(=O)/C=C/CN(C)C | –
49 | 0.0064 | 0.0198 | C#Cc1cccc(Nc2ncnc3cc(O[C@H]4CCOC4)c(NC(=O)/C=C/CNC(C)C)cc23)c1 | TGI (NCI-H1975 [10]): inactive; AUC(0-t) at 24 h [3]: 0.0926 µg·h/mL; AUC(0-inf) [4]: 0.105 µg·h/mL; half-life [5]: 1.5 h; MRT [6]: 2.6 h; bioavailability [7]: < 5%; Vd [8]: 7.4 L/kg; clearance [9]: 10.2 L/h/kg
50 | 0.0081 | – | C#Cc1cccc(Nc2ncnc3cc(OC4CCN(C)CC4)c(NC(=O)/C=C/CN(C)C)cc23)c1 | –
51 | 0.0269 | 0.0322 | COc1cc2ncnc(Nc3ccc(F)c(Cl)c3)c2cc1NC(=O)/C=C/CN(C)C1CC1 | –
52 | 0.0033 | 0.0705 | C#Cc1cccc(Nc2ncnc3cc(OC)c(NC(=O)/C=C/CN(C)C4CC4)cc23)c1 | –
53 | 0.006 | – | C#Cc1cccc(Nc2ncnc3cc(OC4CCOCC4)c(NC(=O)/C=C/CN(C)C)cc23)c1 | –
